{"data": "Results pooled from the literature", "note": "Compare with care: the assays were run in different laboratories."}
{"Compound": "O=c1c2ccc(OCc3ccc(C(F)(F)F)cc3)cc2[nH]c2cc(Cl)cc(F)c12", "assay": "metabolic stability", "test system": "mouse, liver microsomes", "conditions": "1 µM, pH 7.4", "measurement": "microsomal CLint", "value": "6.76 µL/min/mg"}
{"Compound": "CC(C)n1ncc2c(C(=O)NCC3(F)CNC3)cc(C3CC3)nc21", "assay": "metabolic stability", "test system": "mouse, liver microsomes", "measurement": "scaled CLint", "value": "78.2 mL/min/kg"}
{"Compound": "CCCN(CCC)CCOc1ccc2c(=O)c3c([nH]c2c1)CCCC3", "assay": "metabolic stability", "test system": "mouse, liver microsomes", "conditions": "1 µM, pH 7.4", "measurement": "microsomal CLint", "value": "51.9 µL/min/mg"}
{"Compound": "O=C1NC(CF)(CF)C(=O)N1c1ccc(F)c(C(F)(F)F)c1", "assay": "metabolic stability", "test system": "mouse, liver microsomes", "measurement": "microsomal CLint", "value": "< 7 µL/min/mg"}
{"Compound": "Cc1cc(S(=O)(=O)N[C@]2(C)C[C@H](N3CCN(CC4CCN(c5ccc6c(c5F)n(C)c(=O)n6C5CCC(=O)NC5=O)CC4)CC3)C2)ccc1Nc1ncc(C(F)(F)F)c(N2CCC[C@](C)(O)C2)n1 (some centres unmarked)", "test system": "rat, plasma", "conditions": "intravenous, 2 mg/kg", "measurement": "Vd", "value": "42 L/kg"}
{"Compound": "CN(C)CCOc1ccc2c(=O)c3c([nH]c2c1)CCCC3", "assay": "metabolic stability", "test system": "mouse, liver microsomes", "conditions": "1 µM, pH 7.4", "measurement": "microsomal CLint", "value": "40.4 µL/min/mg"}
{"Compound": "CC(C)c1cc(C(=O)NCCN2CCCC2)c2cnn(C(C)C)c2n1", "assay": "metabolic stability", "test system": "mouse, liver microsomes", "measurement": "scaled CLint", "value": "195 mL/min/kg"}
{"Compound": "Cc1cc(S(=O)(=O)NC2CC(N3CCN(CC4CCN(c5ccc(NC6CCC(=O)NC6=O)cc5C)CC4)CC3)C2)ccc1Nc1ncc(C(F)(F)F)c(N2CCC[C@](C)(O)C2)n1 (some centres unmarked)", "test system": "rat, plasma", "conditions": "intravenous, 2 mg/kg", "measurement": "Vd", "value": "9 L/kg"}
{"Compound": "C[C@H]1Oc2cc(cnc2N)-c2c(nn(C)c2C#N)CN(C)C(=O)c2ccc(F)cc21", "test system": "male Sprague-Dawley rat, plasma", "conditions": "oral, 10 mg/kg, single dose", "measurement": "Vd/F", "value": "37 L/kg"}
{"Compound": "CC(C)n1ncc2c(C(=O)NCC3(C)CNC3)cc(C3CC3)nc21", "assay": "metabolic stability", "test system": "mouse, liver microsomes", "measurement": "scaled CLint", "value": "< 38 mL/min/kg"}
{"Compound": "CC1(C)NC(=O)N(c2ccc(F)c(F)c2)C1=O", "assay": "metabolic stability", "test system": "mouse, liver microsomes", "measurement": "microsomal CLint", "value": "7 µL/min/mg"}
{"Compound": "CC(C)n1ncc2c(C(=O)NC(C)(C)CN)cc(C3CC3)nc21", "assay": "metabolic stability", "test system": "mouse, liver microsomes", "measurement": "scaled CLint", "value": "75.6 mL/min/kg"}
{"Compound": "CNS(=O)(=O)c1ccc(Nc2ncc(C(F)(F)F)c(N3CCC(C)(O)CC3)n2)c(C)c1", "test system": "rat, plasma", "conditions": "intravenous, 2 mg/kg", "measurement": "Vd", "value": "3 L/kg"}
{"Compound": "O=c1c2c([nH]c3ccc(F)c(Oc4ccc(OC(F)(F)F)cc4)c13)CCCC2", "assay": "metabolic stability", "test system": "mouse, liver microsomes", "conditions": "1 µM, pH 7.4", "measurement": "microsomal CLint", "value": "49 µL/min/mg"}
